The test system of the experiment is AM2.2-beta2AR cells, FAP fluorogen binding after washes, flow cytometry. In words: washout recovery of fluorogen binding to FAP – AM2.2-beta2AR cells, powder sets 3 and 4, mechanism study for beta2AR internalization ligand project (AID 651936). In outline: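 Material: AM2.2-beta2AR cell line | Medium: Serum-free RPMI, 1% FBS RPMI wash medium | Also added: TO1-2p at 150 nM final, added to cell aliquots | Incubation: 90 min compound exposure at 37 °C | Technique: Flow cytometry | Read-out: TO1-2p binding versus number of washes | Controls: DMSO-only treated cells as negative control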

The structures appear in SMILES notation.

Regarding `CCCCC(=O)Nc1ccc(S(=O)(=O)N2CCCCC2c2cccnc2)cc1` (configuration not stated), the normalized fluorogen binding (at 0.3 µM (top of the series)) was 0.181.
Turning to `Cc1ccc(S(=O)(=O)N(C)CC(=O)N2CCN(c3ccccn3)CC2)cc1`, the normalized fluorogen binding (at 0.8 µM (top of the series)) was 0.124.
Turning to `CN(CC(=O)N1CCN(c2ccccn2)CC1)S(=O)(=O)c1ccc(Cl)cc1`, the normalized fluorogen binding (at 0.2 µM (top of the series)) is 0.143.
Consider `CCOC(=O)N1CCN(C(=O)CN(C)S(=O)(=O)c2ccc(Cl)cc2)CC1`, for which the normalized fluorogen binding (at 10 µM (top of the series)) is 0.122.
Consider `CC(C)n1nnc2cc(S(=O)(=O)N(C)CC(=O)N3CCN(c4ccccn4)CC3)ccc21`, for which the normalized fluorogen binding (at 60 µM (top of the series)) is 0.257.
In the case of `Cc1ccc(S(=O)(=O)N2CCCCC2C(=O)N2CCN(c3ccc(C(F)(F)F)cn3)CC2)cc1` (configuration not stated), under “at 100 µM (top of the series)”, the normalized fluorogen binding is 0.154.
Consider `O=C(Nc1ccc(S(=O)(=O)N2CCCCC2c2cccnc2)cc1)c1c(F)cccc1F` (configuration not stated), for which the normalized fluorogen binding (at 2 µM (top of the series)) is 0.232.
On to `CN(CC(=O)N1CCN(c2ccccn2)CC1)S(=O)(=O)c1ccccc1`, for which, for the setting “at 0.85 µM (top of the series)”, the normalized fluorogen binding was 0.218.
Regarding `CN(CC(=O)N1CCN(c2cccc(C(F)(F)F)c2)CC1)S(=O)(=O)c1ccc(F)cc1`, under “at 60 µM (top of the series)”, the normalized fluorogen binding was 0.233.
Take `CC(=O)Nc1ccc(S(=O)(=O)N2CCCCC2c2cccnc2)cc1` (configuration not stated): the normalized fluorogen binding is 0.147 (at 1.4 µM (top of the series)) and 0.642 (at 60 µM (top of the series)).
Regarding `CN(CC(=O)N1CCN(c2ccccn2)CC1)S(=O)(=O)c1ccc(Br)cc1`, the normalized fluorogen binding (at 0.2 µM (top of the series)) is 0.145.

These data come from PubChem BioAssay AID651936 (NMMLSC, 2012).
